Published values of several laboratories.
Lines come from different studies, so protocols differ. pKd: −log10 of the molar value.
Nectin-4: Nectin-4 (Homo sapiens, UniProt Q96NY8)
UCK1: UCK1 (Homo sapiens, UniProt Q9HA47)
PIK3C2B: Phosphatidylinositol 4-phosphate 3-kinase C2 domain-containing subunit beta (PIK3C2B, Homo sapiens, UniProt O00750)

| Compound | target | test | conditions | pKd |
| --- | --- | --- | --- | --- |
| CCCC[C@@H]1NC(=O)[C@H](Cc2ccc(O)cc2)NC(=O)[C@@H]2CCCN2C(=O)[C@H](CC(=O)O)NC(=O)[C@H](C)NC(=O)[C@H](Cc2ccccc2)NC(=O)[C@@H]2CSCCC(=O)N3CN(CN(C3)C(=O)CCSC[C@@H](C(=O)N[C@@H](CNC(=O)CCc3cn(CCOCCOCCOCCOCCOCCOCCOCCOCCOCCOCCOCCOCCC(=O)NCCC(=O)N(C)CC(=O)N(C)CC(=O)N(C)CC(=O)N(C)CC(=O)N(C)CC(=O)N(C)CC(=O)N(C)CC(=O)N(C)CC(=O)N(C)CC(=O)N(C)CC(=O)NCCCC[C@@H]4NC(=O)[C@H](Cc5cccc6ccccc56)NC(=O)[C@@H]5CCCN5C(=O)[C@@H](NC(C)=O)CSCCC(=O)N5CN6CN(C5)C(=O)CCSC[C@H](NC4=O)C(=O)N[C@@H](CCSC)C(=O)N[C@@H](CCCCNC(=N)N)C(=O)N[C@@H](CC(=O)O)C(=O)N[C@@H](Cc4c[nH]c5ccccc45)C(=O)N[C@@H](CO)C(=O)N[C@@H]([C@@H](C)O)C(=O)N4CCC[C@H]4C(=O)N4C[C@H](O)C[C@H]4C(=O)N[C@@H](Cc4c[nH]c5ccccc45)C(=O)N[C@H](C(N)=O)CSCCC6=O)nn3)C(N)=O)NC1=O)C(=O)CCSC[C@H](NC(C)=O)C(=O)N[C@@H](CC(C)(C)C)C(=O)N1CCC[C@H]1C(=O)N[C@@H](CCC(=O)O)C(=O)N[C@H](C)C(=O)N1CCC[C@H]1C(=O)N[C@@H](Cc1ccc(O)cc1)C(=O)N2 | Nectin-4 | binding, SPR |  | 8.70 |
| Nc1ccn([C@@H]2O[C@H](CO)[C@@H](O)[C@H]2O)c(=O)n1 | UCK1 | binding, fluorescence |  | 7.80 |
| CCCC[C@@H]1NC(=O)[C@H](Cc2ccc(O)cc2)NC(=O)[C@@H]2CCCN2C(=O)[C@H](CC(=O)O)NC(=O)[C@H](C)NC(=O)[C@H](Cc2ccccc2)NC(=O)[C@@H]2CSCCC(=O)N3CN(CN(C3)C(=O)CCSC[C@@H](C(=O)N[C@@H](C)C(N)=O)NC1=O)C(=O)CCSC[C@H](NC(C)=O)C(=O)N[C@@H](CC(C)(C)C)C(=O)N1CCC[C@H]1C(=O)N[C@@H](CCC(=O)O)C(=O)N[C@H](CCCCNC(=O)CCc1cn(CC(=O)N[C@H]3CSCCC(=O)N4CN5CN(C4)C(=O)CCSC[C@H](NC(=O)[C@@H](CC(=O)O)NC(=O)[C@H](Cc4cccc6ccccc46)NC(=O)[C@@H]4CCCN4C3=O)C(=O)N[C@@H](CCSC)C(=O)N[C@@H](CCCCNC(=N)N)C(=O)N[C@@H](CC(=O)O)C(=O)N[C@@H](Cc3c[nH]c4ccccc34)C(=O)N[C@@H](CO)C(=O)N[C@@H]([C@@H](C)O)C(=O)N3CCC[C@H]3C(=O)N3C[C@H](O)C[C@H]3C(=O)N[C@@H](Cc3c[nH]c4ccccc34)C(=O)N[C@H](C(N)=O)CSCCC5=O)nn1)C(=O)N1CCC[C@H]1C(=O)N[C@@H](Cc1ccc(O)cc1)C(=O)N2 | Nectin-4 | binding, SPR |  | 9.00 |
| CC(=O)N[C@H](C(=O)N[C@H](C(=O)N[C@@H](Cc1ccccc1)C(=O)N[C@H](C(=O)N[C@@H](CO)C(=O)N[C@@H](Cc1c[nH]c2ccccc12)C(=O)N[C@@H](CCC(=O)O)C(=O)N[C@@H](CCC(=O)O)C(=O)N[C@@H](Cc1ccc(O)cc1)C(=O)N[C@@H](CC(C)C)C(=O)N[C@@H](CC(=O)O)C(=O)N[C@@H](Cc1c[nH]c2ccccc12)C(=O)N[C@H](C(N)=O)C(C)C)[C@@H](C)O)C(C)C)[C@@H](C)O | Proprotein convertase subtilisin/kexin type 9 (PCSK9, Homo sapiens, UniProt Q8NBP7) | binding, SPR |  | 6.18 |
| C=CC(=O)N1CCC(C(=O)N(C)CC(=O)N2CCN(c3nc(-c4cnc(N)nc4C(F)F)nc(N4CCOCC4)n3)CC2)CC1 | PIK3C2B | binding, competition with immobilised ligand |  | 6.81 |
| Cc1cc(Nc2cc3ncccc3c(N[C@@H]3C[C@H]4CC[C@@H](C3)N4CCC#N)n2)n[nH]1 | Serine/threonine-protein kinase 16 (STK16, Homo sapiens, UniProt O75716) | binding, competition with immobilised ligand |  | 6.96 |
| Nc1ncnc2c1ncn2[C@@H]1O[C@H](COP(=O)(O)O)[C@@H](O)[C@H]1O | Adenylosuccinate lyase (ADSL, Homo sapiens, UniProt P30566, R303C) | binding, ITC |  | 3.89 |
| [N-]=[N+]=N[C@@H]1[C@H](O)[C@@H](CO)O[C@H]1n1ccc(=O)[nH]c1=O | UCK1 | binding, fluorescence |  | 6.74 |
| Cc1nc(NC(=O)N2CCC[C@H]2C(N)=O)sc1-c1ccnc(C(C)(C)C(F)(F)F)c1 | PIK3C2B | binding, competition with immobilised ligand |  | 6.50 |
| CC(=O)N[C@H](C(=O)N1C[C@H](O)C[C@H]1C(=O)NCc1ccc(-c2scnc2C)cc1)C(C)(C)SCCCCCCNC(=O)C[C@@H]1N=C(c2ccc(Cl)cc2)c2c(sc(C)c2C)-n2c(C)nnc21 | Bromodomain-containing protein 3, BD1 (BRD3, Homo sapiens, UniProt Q15059) | binding, ITC |  | 7.46 |
| CCCC[C@@H]1NC(=O)[C@H](Cc2ccc(O)cc2)NC(=O)[C@@H]2CCCN2C(=O)[C@H](CC(=O)O)NC(=O)[C@H](C)NC(=O)[C@H](Cc2ccccc2)NC(=O)[C@@H]2CSCCC(=O)N3CN(CN(C3)C(=O)CCSC[C@@H](C(=O)N[C@@H](CNC(=O)Cn3cc(CCC(=O)NCCC(=O)N(C)CC(=O)N(C)CC(=O)N(C)CC(=O)N(C)CC(=O)N(C)CC(=O)N(C)CC(=O)N(C)CC(=O)N(C)CC(=O)N(C)CC(=O)N(C)CC(=O)N[C@H]4CSCCC(=O)N5CN6CN(C5)C(=O)CCSC[C@H](NC(=O)[C@@H](CC(=O)O)NC(=O)[C@H](Cc5cccc7ccccc57)NC(=O)[C@@H]5CCCN5C4=O)C(=O)N[C@@H](CCSC)C(=O)N[C@@H](CCCCNC(=N)N)C(=O)N[C@@H](CC(=O)O)C(=O)N[C@@H](Cc4c[nH]c5ccccc45)C(=O)N[C@@H](CO)C(=O)N[C@@H]([C@@H](C)O)C(=O)N4CCC[C@H]4C(=O)N4C[C@H](O)C[C@H]4C(=O)N[C@@H](Cc4c[nH]c5ccccc45)C(=O)N[C@H](C(N)=O)CSCCC6=O)nn3)C(N)=O)NC1=O)C(=O)CCSC[C@H](NC(C)=O)C(=O)N[C@@H](CC(C)(C)C)C(=O)N1CCC[C@H]1C(=O)N[C@@H](CCC(=O)O)C(=O)N[C@H](C)C(=O)N1CCC[C@H]1C(=O)N[C@@H](Cc1ccc(O)cc1)C(=O)N2 | Nectin-4 | binding, SPR |  | 8.59 |
| NC(=O)c1ncn([C@@H]2O[C@H](COP(=O)(O)O)[C@@H](O)[C@H]2O)c1N | Adenylosuccinate lyase (ADSL, Homo sapiens, UniProt P30566) | binding, ITC |  | 4.47 |
| O=C(CCCCCCC(=O)Nc1ccc([C@H]2O[C@@H](CSc3nc(-c4ccccc4)c(-c4ccccc4)o3)C[C@@H](c3ccc(CO)cc3)O2)cc1)NO | Histone deacetylase 2 (HDAC2, Homo sapiens, UniProt Q92769) | cell-free assay |  | < 4.52 |
| CCC(=O)N1CCC(C(=O)NCC(=O)N2CCN(c3nc(-c4cnc(N)nc4C(F)F)nc(N4CCOCC4)n3)CC2)CC1 | PIK3C2B | binding, competition with immobilised ligand |  | 7.07 |
| NC(=O)C1=CN([C@@H]2O[C@H](COP(=O)(O)OP(=O)(O)OC[C@H]3O[C@@H](n4cnc5c(N)ncnc54)[C@H](OP(=O)(O)O)[C@@H]3O)[C@@H](O)[C@H]2O)C=CC1 | ZMO1885 (Zymomonas mobilis, UniProt Q5NLA1, D294W/Y343W) | binding |  | 4.28 |
| Cc1cc2nc3c(=O)[nH]c(=O)nc-3n(C[C@H](O)[C@H](O)[C@H](O)COP(=O)(O)OP(=O)(O)OC[C@H]3O[C@@H](n4cnc5c(N)ncnc54)[C@H](O)[C@@H]3O)c2cc1C | Heterogeneous nuclear ribonucleoprotein U-like protein 1 (HNRNPUL1, Homo sapiens, UniProt Q9BUJ2) | binding | lysate | 7.96 |
| Cc1cnc(-c2ccc(-c3ccc(NC(=O)Nc4c(F)cc(F)cc4F)cc3F)c3c2C(=O)NC3)[nH]1 | Aurora kinase B (AURKB, Homo sapiens, UniProt Q96GD4) | binding, competition with immobilised ligand |  | 8.51 |
